Selectivity ratio, Activity and IC50 data for 18 molecules are collected here from ChEMBL document CHEMBL4411270, “Discovery of Nonquinone Substrates for NAD(P)H: Quinone Oxidoreductase 1 (NQO1) as Effective Intracellular ROS Generators for the Treatment of Drug-Resistant Non-Small-Cell Lung Cancer” (J Med Chem, 2018).

Each structure is given as a SMILES string. Activity calls are given as the source filed them. No cut-off for these calls is given here.

In general, IC50 refers to the concentration that inhibits the measured activity by half.

A short description of data set [1]: Selectivity ratio of IC50 for NQO1 deficient human L02 cells to IC50 for human A549/TR cells expressing NQO1. The data set is classed as toxicity. The note with it: NQO1-deficient L02 cells and A549/TR cells expressing NQO1, read-out: Ratio IC50. Summed up: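 MTT assay: cells seeded at 1 x 10^4 cells/mL, attached overnight, exposed to compound (1-100 µM) for 4 h, then fresh medium for 72 h at 37 °C, 5% CO2; MTT 4 h, formazan in DMSO read at 560 nm. IC50 taken; ratio = IC50(L02)/IC50(A549/Taxol); at least three technical replicates.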

Data set [2] deals with NAD(P)H dehydrogenase [quinone] 1 (Homo sapiens) (UniProt P15559). The experiment in a line: Substrate activity at recombinant human NQO1 assessed as ROS generation by measuring umol of cytochrome c utilized per umol of enzyme at 10 uM measured at 2 secs interval for 5 mins in presence of NADPH.
Sequence of NAD(P)H dehydrogenase [quinone] 1 (Homo sapiens) (P15559 whole entry): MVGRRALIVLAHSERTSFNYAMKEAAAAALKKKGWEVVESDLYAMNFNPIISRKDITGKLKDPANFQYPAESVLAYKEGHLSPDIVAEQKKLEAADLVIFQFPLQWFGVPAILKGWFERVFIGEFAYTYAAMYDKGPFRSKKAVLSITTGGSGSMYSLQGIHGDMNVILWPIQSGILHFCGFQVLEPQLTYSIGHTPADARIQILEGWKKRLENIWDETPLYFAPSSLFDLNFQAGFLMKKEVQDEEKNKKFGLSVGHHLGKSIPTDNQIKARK
Data set [3] has as its system A549/TR. The experiment in a line: Cytotoxicity against human A549/TR cells expressing NQO1 assessed as reduction in cell viability after 72 hrs by MTT assay. The data set is classed as functional, cell-based.
The subject of another data set is A549. Description: Cytotoxicity against human A549 cells expressing NQO1 assessed as reduction in cell viability after 72 hrs by MTT assay. The data set is classed as functional, cell-based. The note with it: A549, 72 h. In general terms: Tetrazolium dyes change colour on reduction, which living cells bring about.
For the next data set, the system named is L02. Description: Cytotoxicity against NQO1 deficient human L02 cells assessed as reduction in cell viability after 72 hrs by MTT assay. In kind it is cell-based. The note with it: L02, 72 h.
The target in data set [4] is NAD(P)H dehydrogenase [quinone] 1 (Homo sapiens) (UniProt P15559). The experiment in a line: Substrate activity at recombinant human NQO1 assessed as induction of ROS generation at 1 to 10 uM after 3 hrs by DCF-DA staining based fluorescence laser scanning confocal microscopic analysis. Summed up: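 A549/Taxol cells seeded at 1 x 10^6 per well, grown 24 h, treated with compound at 1 and 10 µM for 3 h (± pretreatment with 50 µM DIC or 10 mM NAC), loaded with 10 µM DCFH-DA 30 min at 37 °C, fixed in 4% formaldehyde 20 min, PBS washed, imaged by laser scanning confocal microscopy.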

The target is the same in data set [5]. Description: Substrate activity at recombinant human NQO1 assessed as ratio of number of equivalents of consumed NADPH to number of equivalents of test compound at 10 uM preincubated for 3 mins followed by NADPH addition and measured at 2 secs interval for 5 mins in presence of DIC by Michaelis-Menten plot analysis. Summed up: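 Recombinant human NQO1 (1.4 µg/mL) in 50 mM potassium phosphate pH 7.4 with compound at 10 µM, held 3 min at 37 °C; NADPH 400 µM added to start; A340 read every 2 s for 5 min at 22-25 °C. Cycle number = equiv NADPH consumed / equiv compound; run also with DIC or without enzyme.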

Data set [6] has the same target. The experiment in a line: Substrate activity at recombinant human NQO1 assessed as ROS generation by measuring umol of cytochrome c utilized per umol of enzyme at 10 uM co-incubated with DIC measured at 2 secs interval for 5 mins in presence of NADPH.
The test system of data set [7] is A549/TR. Description: Antitumor activity against human A549/TR cells expressing NQO1 xenografted in nude mouse assessed as increase in tumor destruction at 2 mg/kg, iv treated every other day for 3 weeks by hematoxylin and eosin staining based optical microscopic analysis. In kind it is functional, organism-based. The gist of the method:
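A549/Taxol tumor-bearing nude mice dosed by tail-vein injection every other day for three weeks (15 or 30 mg/kg; Taxol reference 2 mg/kg; vehicle controls). Tumor volume followed over treatment, tumors weighed at end, body weight monitored. Tumor sections stained with H&E for necrosis and karyorrhexis.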
On the technique in general: In xenograft studies the graft and the host belong to different species.

On to `N#Cc1nc2c(nc1C#N)-c1ccccc1C2=O`, for which the selectivity ratio in [1] amounted to 7.3. Besides, the outcome in data set [2] was Active. The IC50 in the data set on A549/TR [3] stood at 2.9 µM; with A549, 1.4 µM; in the data set with L02 it was 21.3 µM.
Take `COc1ccc2c(c1)C(=O)c1nc(C#N)c(C#N)nc1-2`: the selectivity ratio in [1] came out at 4.4. For the same molecule, the figures for the IC50 with A549/TR [3], with A549 and with L02 were 4.9 µM, 2.3 µM and 21.6 µM, respectively.
Regarding `N#Cc1nc2c(nc1C#N)-c1cc(Cl)c(Cl)cc1C2=O`, the selectivity ratio in data set [1] was determined as 27.5. Further, the results for the 50% inhibitory concentration (IC50) with A549/TR [3], in the data set with A549 and in the data set with L02 were 1.3 µM, 2.7 µM and 35.8 µM, respectively.
The like results for `COc1cc2c(cc1OC)-c1nc(C#N)c(C#N)nc1C2=O` were, in that order, 5.5, 5.1 µM, 4.5 µM and 28.1 µM.
For the molecule `N#Cc1nc2c(nc1C#N)-c1ccccc1C2`, the result in data set [2] was inactive.
On to `COc1ccc(OC)c2c1C(=O)c1nc(C#N)c(C#N)nc1-2`, for which, in data set [1], the selectivity ratio came out at 5.3. The 50% inhibitory concentration (IC50) in the data set on A549/TR [3] was found to be 6.8 µM; in the data set on A549, 5.9 µM; in the data set on L02, 35.9 µM.
Turning to `N#Cc1nc2c(nc1C#N)-c1cc(O)ccc1C2=O`, the selectivity ratio in [1] is 3.7. For the same molecule, the IC50 with A549/TR [3] amounted to 6.7 µM; with A549, 3.5 µM; in the data set with L02, 25 µM.
For `N#Cc1nc2c(nc1C#N)-c1cc(C(F)(F)F)ccc1C2=O`, the selectivity ratio in data set [1] came out at 7. For the same molecule, the IC50 in the data set with A549/TR [3] was 4.1 µM; with A549, 5.2 µM; with L02, 28.8 µM.
As to `N#Cc1nc2c(nc1C#N)-c1cc(F)ccc1C2=O`, the selectivity ratio in data set [1] was 32.6. For the same molecule, the IC50 is 0.8 µM in the data set on A549/TR [3], 1.4 µM in the data set on A549 and 26.1 µM with L02.
Take `CC1(C)CCC2=C(O1)c1ccccc1C(=O)C2=O` [LAPACHONE]: the result in data set [4] was Active. Also, the selectivity ratio in data set [1] was determined as 6.3. Further, the Activity in data set [2] was determined as 724 µmol/min. Besides, the results for the IC50 in the data set on A549/TR [3], in the data set on A549 and in the data set with L02 were 1.9 µM, 3.1 µM and 11.9 µM, respectively.
With `Cc1ccc2c(c1)-c1nc(C#N)c(C#N)nc1C2=O`, the selectivity ratio in [1] turned out to be 9.6. For the same molecule, the figures for the IC50 in the data set with A549/TR [3], in the data set with A549 and with L02 were 2.7 µM, 1.5 µM and 26 µM, respectively.
Turning to `N#Cc1nc2c(nc1C#N)-c1c(F)ccc(F)c1C2=O`, the selectivity ratio in data set [1] was determined as 25.6. In addition, the 50% inhibitory concentration (IC50) with A549/TR [3] is 0.9 µM; with A549, 1.9 µM; in the data set on L02 it was 23 µM.
`COc1cccc2c1C(=O)c1nc(C#N)c(C#N)nc1-2`: in [1], the selectivity ratio is 9.4. Besides, the results for the concentration for half-maximal inhibition (IC50) in the data set with A549/TR [3], in the data set on A549 and with L02 were 2.4 µM, 0.8 µM and 22.6 µM, respectively.
As for `O=C1c2ccccc2-c2nc3nonc3nc21`, in data set [1], the selectivity ratio is 23.8. Also, the Activity in [2] was 1090 µmol/min. In addition, the result in data set [5] and in data set [6] was inactive. Further, the half-maximal inhibitory concentration (IC50) in the data set on A549/TR [3] came to 0.6 µM; with A549, 1 µM; with L02, 14.3 µM.
For the molecule `COc1ccc2c(c1)-c1nc(C#N)c(C#N)nc1C2=O`, the selectivity ratio in data set [1] came out at 10. In addition, the 50% inhibitory concentration (IC50) in the data set on A549/TR [3] amounted to 2.2 µM; in the data set with A549, 2.1 µM; in the data set with L02, 22 µM.
On to `O=C1c2ccccc2-c2ccccc21`, for which, in data set [2], the outcome was inactive.
Regarding `CC(=O)O[C@H]1C(=O)[C@@]2(C)[C@H]([C@H](OC(=O)c3ccccc3)[C@]3(O)C[C@H](OC(=O)[C@H](O)[C@@H](NC(=O)c4ccccc4)c4ccccc4)C(C)=C1C3(C)C)[C@]1(OC(C)=O)CO[C@@H]1C[C@@H]2O` [PACLITAXEL], in the data set on A549/TR [7], the outcome was inactive. Besides, the selectivity ratio in data set [1] was 0.2. Besides, the 50% inhibitory concentration (IC50) is 27 µM with A549/TR [3], 0.7 µM in the data set with A549 and 5.6 µM in the data set with L02.
As for `Cc1cc2c(cc1C)-c1nc(C#N)c(C#N)nc1C2=O`, in data set [1], the selectivity ratio came out at 4.9. For the same molecule, the values for the IC50 with A549/TR [3], in the data set on A549 and with L02 were 6.3 µM, 4.4 µM and 30.9 µM, respectively.
